These results are taken from ChEMBL document CHEMBL5653630, “Activation of the p53-MDM4 regulatory axis defines the anti-tumour response to PRMT5 inhibition through its role in regulating cellular splicing” (Sci Rep, 2018).

The structures appear in SMILES notation. Active and inactive are the calls of the source. No cut-off for these calls is given here.

Experiment [1] deals with Z-138. The experiment is described as follows: Induction of cell cycle arrest in human Z138 cells assessed as accumulation of cells at G1 phase cells incubated for 1 to 10 days by propidium iodide staining based flow cytometric analysis. Format: functional. The note with it: dose <= 1000.0 nM, time 1-10 day. (In general: In flow cytometry, cells or beads pass a laser one at a time.)

In experiment [2] the test system is MDA-MB-468. The experiment is described as follows: Induction of cell cycle arrest in human MDA-MB-468 cells assessed as decrease in 2n cell population measured upto 5000 nM measured for 2 to 7 days by propidium iodide staining based flow cytometric analysis. The note with it: time 2-7 day. The experiment is classed as functional.
In experiment [3] the test system is Z-138. The experiment is described as follows: In vivo inhibition of PRMT5 in human Z138 cells xenografted in mouse assessed as increase in p21 expression at 100 mg/kg, po BID measured for 7 days. Particulars: time 7.0 day. Format: functional, organism-based. On the technique in general: A xenograft is tissue or cells of one species grown in another, often human tumour cells in immunodeficient mice.

Experiment [4] is described as follows: Antiproliferative activity against human RKOE6 cells assessed as cell growth inhibition incubated for 10 days. Format: functional. The note with it: RKOE6, 240 h, time 10 day.
For experiment [5], the system named is SW1417. The experiment is described as follows: Antiproliferative activity against human SW1417 cells assessed as cell growth inhibition incubated for 10 days. Format: functional. Particulars: SW1417, 240 h, time 10 day.
Experiment [6] concerns SW1088. Kind of experiment: Antiproliferative activity against human SW1088 cells assessed as cell growth inhibition incubated for 10 days. The note with it: SW1088, 240 h, time 10 day. Format: functional.
Experiment [7] relates to DOHH-2. The experiment is described as follows: Antiproliferative activity against human DOHH-2 cells assessed as cell growth inhibition incubated for 10 days. The experiment is classed as functional. The note with it: DOHH-2, 240 h, time 10 day. The essentials:
(§1)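 Outsourced panel run in 384-well plates. Cells were grown in RPMI-1640/10% FBS or a special medium at 37°C, 5% CO2. Compound was added 24 h after seeding as a 10-point, 3.16-fold series in 0.1% DMSO. Medium was refreshed and cells re-dosed at 168 h, with a time-zero plate kept. At 240 h cells were fixed, nuclei stained and imaged. gIC50 is growth midway between untreated and time zero, from a 4-parameter fit.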

Experiment [8] concerns SW982. Kind of experiment: Antiproliferative activity against human SW982 cells assessed as cell growth inhibition incubated for 10 days. Format: functional. Particulars: SW982, 240 h, time 10 day.
In experiment [9] the test system is HuCCT-1. The experiment is described as follows: Antiproliferative activity against human HuCCT-1 cells assessed as cell growth inhibition incubated for 10 days. Particulars: HuCCT-1, 240 h, time 10 day. The experiment is classed as functional. The essentials:
(§2)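 Eurofins panel, 384-well. Cells kept in RPMI-1640 with 10% FBS, 2 mM L-alanyl-L-glutamine and 1 mM Na pyruvate, or in a special medium, at 37°C under 5% CO2. Compound added 24 h after seeding as 10 concentrations in 3.16-fold steps, 0.1% DMSO final. Medium replaced and compound re-dosed at 168 h. After 240 h, cells fixed and nuclei stained for imaging. gIC50 = growth midway between untreated cells and time-zero count.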

The subject of experiment [10] is BE(2)-C. Kind of experiment: Antiproliferative activity against human BE2C cells assessed as cell growth inhibition incubated for 10 days. Format: functional. The note with it: 240 h, time 10 day. Put shortly:
(§3)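 Cells kept in RPMI-1640 with 10% FBS, 2 mM L-alanyl-L-glutamine and 1 mM Na pyruvate (or a special medium) at 37°C, 5% CO2. Compound added 24 h after seeding, 10 concentrations in 3.16-fold dilution, 0.1% DMSO final. Medium replaced and cells re-dosed at 168 h; 240 h incubation. Nuclei fixed, dye-stained and imaged. gIC50 = growth midway between untreated and time-zero cell counts, from a 4-parameter fit.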

The subject of experiment [11] is SK-OV-3. Kind of experiment: Antiproliferative activity against human SK-OV-3 cells assessed as cell growth inhibition incubated for 10 days. The experiment is classed as functional. The note with it: SK-OV-3, 240 h, time 10 day.
Experiment [12] has as its system HCT-15. The experiment is described as follows: Antiproliferative activity against human HCT-15 cells assessed as cell growth inhibition incubated for 10 days. Format: functional. The note with it: HCT-15, 240 h, time 10 day. Put shortly:
as §1

Experiment [13] concerns COLO-829. Kind of experiment: Antiproliferative activity against human COLO-829 cells assessed as cell growth inhibition incubated for 10 days. Format: functional. Particulars: COLO-829, 240 h, time 10 day. The essentials: as §3
Experiment [14] concerns AN3-CA. Kind of experiment: Antiproliferative activity against human AN3-CA cells assessed as cell growth inhibition incubated for 10 days. Format: functional. Particulars: 240 h, time 10 day. Put shortly: as §3
The nature of experiment [15]: Antiproliferative activity against human SKO-007 cells assessed as cell growth inhibition incubated for 10 days. Format: functional. Particulars: SKO-007, 240 h, time 10 day.
The subject of experiment [16] is HCT-116. The experiment is described as follows: Antiproliferative activity against human HCT-116 cells assessed as cell growth inhibition incubated for 10 days. The experiment is classed as functional. Particulars: HCT-116, 240 h, time 10 day. Put shortly:
as §1

Experiment [17] has as its system T98G. The experiment is described as follows: Antiproliferative activity against human T98G cells assessed as cell growth inhibition incubated for 10 days. Format: functional. Particulars: 240 h, time 10 day.
Experiment [18] relates to Z-138. The experiment is described as follows: Induction of cell cycle arrest in human Z138 cells expressing full length MDM4 assessed as accumulation of cells at G1 phase at 500 nM incubated for 4 days. Format: functional, cell-based. Particulars: time 4.0 day.
Experiment [19] deals with AGS. The experiment is described as follows: Antiproliferative activity against human AGS cells assessed as cell growth inhibition incubated for 10 days. Format: functional. The note with it: 240 h, time 10 day. Put shortly: as §3
The subject of experiment [20] is OE19. The experiment is described as follows: Antiproliferative activity against human OE19 cells assessed as cell growth inhibition incubated for 10 days. Format: functional. The note with it: OE19, 240 h, time 10 day.
The test system of experiment [21] is A 172. Kind of experiment: Antiproliferative activity against human A-172 cells assessed as cell growth inhibition incubated for 10 days. Format: functional. Particulars: A 172, 240 h, time 10 day. The essentials: as §3
The subject of experiment [22] is SNU-5. The experiment is described as follows: Antiproliferative activity against human SNU-5 cells assessed as cell growth inhibition incubated for 10 days. Particulars: SNU-5, 240 h, time 10 day. Format: functional.
Experiment [23] has as its system G-401. The experiment is described as follows: Antiproliferative activity against human G-401 cells assessed as cell growth inhibition incubated for 10 days. The experiment is classed as functional. The note with it: G-401, 240 h, time 10 day. The essentials: as §1
Experiment [24] in a line: Antiproliferative activity against human OCUG-1 cells assessed as cell growth inhibition incubated for 10 days. Format: functional. Particulars: OCUG-1, 240 h, time 10 day.
Experiment [25] concerns 769-P. Kind of experiment: Antiproliferative activity against human 769-P cells assessed as cell growth inhibition incubated for 10 days. Format: functional. The note with it: 240 h, time 10 day. Put shortly: as §3
Experiment [26] deals with HT-1080. The experiment is described as follows: Antiproliferative activity against human HT-1080 cells assessed as cell growth inhibition incubated for 10 days. The experiment is classed as functional. The note with it: HT-1080, 240 h, time 10 day. The essentials:
as §1

The target of experiment [27] is Protein arginine N-methyltransferase 5 (Homo sapiens) (UniProt O14744). Kind of experiment: Inhibition of PRMT5 in p53 knockout human Z138 cells effect on p53 expression at 500 nM incubated for 3 to 11 days by Western blot analysis. Format: cell-based. Particulars: time 3-11 day.
Protein arginine N-methyltransferase 5 (Homo sapiens), sequence (O14744 whole entry): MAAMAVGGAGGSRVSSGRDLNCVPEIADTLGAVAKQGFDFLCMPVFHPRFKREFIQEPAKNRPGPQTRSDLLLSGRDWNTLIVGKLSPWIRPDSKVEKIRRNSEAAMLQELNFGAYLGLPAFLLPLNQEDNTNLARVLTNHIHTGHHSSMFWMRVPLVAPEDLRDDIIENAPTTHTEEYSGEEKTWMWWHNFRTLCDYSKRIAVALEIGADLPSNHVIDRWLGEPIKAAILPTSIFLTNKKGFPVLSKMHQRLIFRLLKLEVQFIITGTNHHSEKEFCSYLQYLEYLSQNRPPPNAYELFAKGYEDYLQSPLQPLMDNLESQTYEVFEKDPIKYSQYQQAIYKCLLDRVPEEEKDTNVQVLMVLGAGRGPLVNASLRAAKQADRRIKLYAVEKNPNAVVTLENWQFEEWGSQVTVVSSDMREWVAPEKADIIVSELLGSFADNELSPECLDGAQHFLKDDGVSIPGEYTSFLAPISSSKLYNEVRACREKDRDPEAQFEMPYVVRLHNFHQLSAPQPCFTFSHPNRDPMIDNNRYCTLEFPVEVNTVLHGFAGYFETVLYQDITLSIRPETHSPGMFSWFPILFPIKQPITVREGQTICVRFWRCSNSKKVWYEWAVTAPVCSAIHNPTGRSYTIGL
The subject of experiment [28] is Capan-2. Kind of experiment: Antiproliferative activity against human Capan-2 cells assessed as cell growth inhibition incubated for 10 days. Format: functional. Particulars: Capan-2, 240 h, time 10 day. The essentials: as §1
The nature of experiment [29]: Antiproliferative activity against human MT-3 cells assessed as cell growth inhibition incubated for 10 days. Particulars: MT-3, 240 h, time 10 day. Format: functional.
Experiment [30] has as its system A-431. The experiment is described as follows: Antiproliferative activity against human A-431 cells assessed as cell growth inhibition incubated for 10 days. The experiment is classed as functional. The note with it: A-431, 240 h, time 10 day. Put shortly:
as §3

Experiment [31] relates to CCF-STTG1. The experiment is described as follows: Antiproliferative activity against human CCF-STTG1 cells assessed as cell growth inhibition incubated for 10 days. The note with it: CCF-STTG1, 240 h, time 10 day. Format: functional. The essentials: as §3
Experiment [32] relates to C-4-II. The experiment is described as follows: Antiproliferative activity against human C-4-II cells assessed as cell growth inhibition incubated for 10 days. Format: functional. The note with it: 240 h, time 10 day. Put shortly: as §3
Experiment [33] concerns Hs 695T. Kind of experiment: Antiproliferative activity against human Hs 695T cells assessed as cell growth inhibition incubated for 10 days. The experiment is classed as functional. Particulars: 240 h, time 10 day. The essentials:
as §2

In experiment [34] the test system is C-33-A. Kind of experiment: Antiproliferative activity against human C-33-A cells assessed as cell growth inhibition incubated for 10 days. Format: functional. Particulars: 240 h, time 10 day. Put shortly: as §3

As for `CC(=O)N1CCC(Nc2cc(C(=O)NC[C@H](O)CN3CCc4ccccc4C3)ncn2)CC1` [PEMRAMETOSTAT], the Activity result in experiment [1] was “Dose-Dependent Effect”. Moreover, the result in experiment [2] was inactive. Besides, in experiment [3], the inhibition result was “Active”.
The GI50 is the concentration at which growth is held to half of that of the control. Turning to `O=C(NC[C@H](O)CN1CCc2ccccc2C1)c1ccnc(NC2CCC2)c1`, the GI50 in [4] was 210 nM; in [5] it was 773 nM; in experiment [6], 40.5 nM; in experiment [7] it was 157 nM; in [8], 56.7 nM; in experiment [9] it was 225 nM. In addition, the GI50 in experiment [10] is 803 nM; in experiment [11] it was 52.6 nM; in experiment [12], 68.4 nM; in [13], 54.4 nM; in [14], 254 nM; in experiment [15], 84.4 nM. In addition, the 50% growth inhibitory concentration (GI50) came to 166 nM in experiment [16]; 27.3 nM in [17]; 2030 nM in experiment [19]; 98 nM in [20]; 29.6 nM in experiment [21]; 110 nM in [22]. Moreover, the GI50 came to 38.4 nM in experiment [23]; 379 nM in [24]; 203 nM in experiment [25]; 53.5 nM in [26]; 69.7 nM in experiment [28]; 46.4 nM in experiment [29]. For the same molecule, the GI50 in [30] turned out to be 549 nM; in experiment [31] it was 115 nM; in [32], 266 nM; in experiment [33], 602 nM; in experiment [34], 228 nM. In addition, the outcome in [18] was Active. Besides, the inhibition result in [27] is “inactive”.
